Results from ChEMBL document CHEMBL5712095, “The UVSSA complex alleviates MYC-driven transcription stress” (J Cell Biol, 2021).
The source made the active and inactive calls. The calls are words filed in the database; no cut-off is given here.

Columns and labels:
Type in all cases: cell-based
[1] = Toxicity in human MCF10A cells with UVSSA knockdown assessed as increase in MYC ON/MYC OFF survival ratio at 100 ng/ml administered every 48 to 72 hrs over 14 days by FBCS assay; conditions: mcf10, 336 h, time 14 day
MCF10 [2] = assay: Inhibition of RNA polymerase 2 in human MCF10A cells with UVSSA knockdown assessed as increase in MYC ON/MYC OFF survival ratio at 100 ng/ml administered every 48 to 72 hrs over 14 days by FBCS assay; conditions: time 14.0 day
MCF10 [3] = assay: Inhibition of RNA polymerase 2 in human MCF10A cells with UVSSA knockdown assessed as transiently alleviation of synthetic sickness phenotype at 100 ng/ml administered every 48 to 72 hrs over 14 days by FBCS assay; conditions: time 14.0 day
MCF10 [4] = assay: Inhibition of DNA replicative polymerase in human MCF10A cells with UVSSA knockdown assessed as transiently alleviation of synthetic sickness phenotype at 50 ng/ml administered every 48 to 72 hrs over 26 days by FBCS assay; conditions: time 26.0 day
Procedure, shortened: (§1)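 FBCS: 250,000 shUVSSA-4 or shCONTROL MCF10A-MYC-ER cells coplated with 250,000 shRNA-free cells. Given 1 µg/ml doxycycline, 200 nM 4OHT or ethanol vehicle, and aphidicolin (top dose 50 ng/ml) or vehicle every 48–72 h for 26 d. Fluorescent fraction measured by flow cytometry at each passage; MYC ON/MYC OFF ratio calculated; n = 3.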

MCF10 [5] = assay: Inhibition of DNA replicative polymerase in human MCF10A cells with UVSSA knockdown assessed as increase in MYC ON/MYC OFF survival ratio at 50 ng/ml administered every 48 to 72 hrs over 26 days by FBCS assay; conditions: time 26.0 day; procedure, shortened: as §1
[6] = biological target: Ubiquitin carboxyl-terminal hydrolase 7 (Homo sapiens) (UniProt Q93009); assay: Inhibition of USP7 in human MCF10A-MYC-ER cells assessed as increase in sensitization of MYC expressing cells up to 4 uM by Clonogenic assays relative to control; conditions: MCF10
Procedure, shortened: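 Clonogenic assay: MCF10A-MYC-ER cells plated at 500 per 100-mm dish with 200 nM 4OHT or vehicle. Next day, P5091 at 0–4 µM for 24 h, then medium with 4OHT or vehicle for 10 d at 37°C. Colonies methanol-fixed, crystal violet-stained and counted; percentage survival from colony number; unpaired t test, n = 4.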

[7] = biological target: Ubiquitin carboxyl-terminal hydrolase 7 (Homo sapiens) (UniProt Q93009); assay: Inhibition of USP7 in human MCF10A-MYC-ER cells assessed as increase in sensitization of MYC expressing cells up to 4 uM by MTT assay relative to control; conditions: MCF10
DNA = assay: Induction of DNA double strand breaks in human MCF10A cells assessed as significant accumulation of P-CHK1(S345) or P-RPA (S4/S8) by Western blot analysis; conditions: MCF10
Procedure, shortened: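 Immunoblot of whole-cell lysates (RIPA buffer with protease/phosphatase inhibitors, sonicated, cleared at 4°C) from MCF10A-MYC-ER shRNA lines given 200 nM 4OHT or vehicle plus 1 µg/ml doxycycline every 3 d and harvested at day 9. β-Actin is the loading control and NCS-treated cells the DSB positive control. Signal detected by ECL on film.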

Sequence of Ubiquitin carboxyl-terminal hydrolase 7 (Homo sapiens) (Q93009 whole entry, looked up): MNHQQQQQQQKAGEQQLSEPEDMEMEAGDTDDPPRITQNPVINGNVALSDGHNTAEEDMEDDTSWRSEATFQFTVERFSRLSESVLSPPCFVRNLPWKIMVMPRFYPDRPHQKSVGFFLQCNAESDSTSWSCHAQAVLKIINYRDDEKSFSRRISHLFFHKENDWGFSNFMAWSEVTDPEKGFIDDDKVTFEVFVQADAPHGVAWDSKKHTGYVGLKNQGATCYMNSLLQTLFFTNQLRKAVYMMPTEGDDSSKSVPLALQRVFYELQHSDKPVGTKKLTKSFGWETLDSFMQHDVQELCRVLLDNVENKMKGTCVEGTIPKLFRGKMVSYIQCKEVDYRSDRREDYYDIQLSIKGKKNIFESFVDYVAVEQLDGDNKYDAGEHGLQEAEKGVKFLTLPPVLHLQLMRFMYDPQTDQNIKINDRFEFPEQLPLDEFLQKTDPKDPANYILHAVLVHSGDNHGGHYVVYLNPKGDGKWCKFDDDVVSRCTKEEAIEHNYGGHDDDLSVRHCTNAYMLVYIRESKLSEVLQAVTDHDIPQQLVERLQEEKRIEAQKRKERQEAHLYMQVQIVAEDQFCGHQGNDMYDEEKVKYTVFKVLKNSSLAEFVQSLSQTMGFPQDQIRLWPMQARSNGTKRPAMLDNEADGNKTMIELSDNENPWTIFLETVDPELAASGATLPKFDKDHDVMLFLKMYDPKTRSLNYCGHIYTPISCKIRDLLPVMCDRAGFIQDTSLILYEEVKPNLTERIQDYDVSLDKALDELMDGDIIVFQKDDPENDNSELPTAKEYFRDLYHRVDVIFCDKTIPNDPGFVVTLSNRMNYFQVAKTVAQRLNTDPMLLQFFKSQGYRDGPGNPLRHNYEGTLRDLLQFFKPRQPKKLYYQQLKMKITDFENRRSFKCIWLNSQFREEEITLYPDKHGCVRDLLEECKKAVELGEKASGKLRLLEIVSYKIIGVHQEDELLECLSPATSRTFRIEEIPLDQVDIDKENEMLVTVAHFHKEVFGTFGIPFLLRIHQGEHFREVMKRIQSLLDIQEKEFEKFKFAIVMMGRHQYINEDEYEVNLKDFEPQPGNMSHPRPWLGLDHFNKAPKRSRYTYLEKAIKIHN

## CC[C@H](C)[C@@H]1NC(=O)CNC(=O)[C@@H]2Cc3c([nH]c4cc(O)ccc34)[S@+]([O-])C[C@H](NC(=O)CNC1=O)C(=O)N[C@@H](CC(N)=O)C(=O)N1C[C@H](O)C[C@H]1C(=O)N[C@@H]([C@@H](C)[C@@H](O)CO)C(=O)N2
[1]
  Activity: Toxic
MCF10 [2]
  inhibition: Active
MCF10 [3]
  inhibition: Active

## C[C@@]1(CO)[C@H](O)CC[C@@]2(C)[C@H]1CC[C@H]1C[C@@H]3C[C@@]12CC[C@]3(O)CO
MCF10 [4]
  inhibition: inactive
MCF10 [5]
  inhibition: inactive

## CC(=O)c1cc([N+](=O)[O-])c(Sc2cccc(Cl)c2Cl)s1
[6]
  inhibition: Active
[7]
  fold change (FC): 3

## CN[C@H]1[C@@H](O[C@@H]2C3CC#C[C@H]4O[C@@]4(C4COC(=O)O4)C#CC3=C[C@H]2OC(=O)c2c(O)ccc3c(C)cc(OC)cc23)O[C@H](C)[C@H](O)[C@@H]1O (stereo partly drawn)
DNA
  Activity: Active
